The source made the active and inactive calls. No cut-off for these calls is given here.
Tests used:
Rattus norvegicus [1] = assay: Antiinflammatory activity of compound expressed as percentage inhibition of carrageenan edema 4 hr after an oral dose of 33 mg/kg.; format: functional
Summary of the method: (§1)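 Rat carrageenan paw edema, subplantar carrageenan injection, per Winter et al. Oral dosing in water with 4% polyethylene glycol and 0.2% Tween 80, dilute NaOH added as needed to dissolve. Six rats per treated group, eight per vehicle-only or phenylbutazone group, run concurrently. Read-out is mean % inhibition of edema 4 h after the dose versus vehicle controls.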

Rattus norvegicus [2] = assay: Antiinflammatory activity of compound expressed as percentage inhibition of carrageenan edema 4 hr after an oral dose of 10 mg/kg.; format: functional; summary of the method: as §1
Rattus norvegicus [3] = assay: Antiinflammatory activity of compound expressed as percentage inhibition of carrageenan edema 4 hr after an oral dose of 10 mg/kg; Not available; format: functional, organism-based; set-up: dose 10 mg/kg; summary of the method: as §1

Row | Compound | inhibition in vivo at 33 mg/kg (Rattus norvegicus [1]) | inhibition in vivo at 10 mg/kg (Rattus norvegicus [2]) | inhibition (Rattus norvegicus [3])
1 | CN1C(C(=O)O)=C(O)c2ccccc2S1(=O)=O | 0% |  | 
2 | O=C1NS(=O)(=O)c2ccccc21 [SACCHARIN] | 0% |  | 
3 | CN1C(C(=O)Nc2cc(O)ccn2)=C(O)c2ccccc2S1(=O)=O | 24% | 10% | 
4 | CN1c2c(n3ccccc3nc2=O)-c2ccccc2S1(=O)=O | 46% | 38% | 
5 | CN1C(C(=O)Nc2ccc(O)cn2)=C(O)c2ccccc2S1(=O)=O [HYDROXY PIROXICAM METABOLITE] | 17% | 15% | 
6 | CN1C(=O)c2ccccc2S1(=O)=O | 12% |  | 
7 | CN1C(C(=O)Nc2cccc(O)n2)=C(O)c2ccccc2S1(=O)=O | 40% | 31% | 
8 | CCCCC1C(=O)N(c2ccccc2)N(c2ccccc2)C1=O [PHENYLBUTAZONE] | 50% | 35% | 
9 | CN1C(C(=O)Nc2ncccc2O)=C(O)c2ccccc2S1(=O)=O | 41% | 13% | 
10 | CN1CC(=O)c2ccccc2S1(=O)=O | 8% |  | inactive
11 | CN1C(C(=O)Nc2ccccn2)=C(O)c2ccccc2S1(=O)=O [PIROXICAM] | 75% | 67% | 
